Consider five compounds from ChEMBL document CHEMBL1121579, “Synthesis and adrenergic blocking effects of 2-(alkylamino)-3,4-dihydroquinazolines” (1980).

SMILES strings stand for the structures.

Experiment [1] has as its system Rattus norvegicus. Briefly: Decrease in mean arterial blood pressure in response to intravenous administration at 4 uM/kg of the compound. The format is functional, Artery. In outline: (§1)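 Male Sprague-Dawley rats, 300–350 g, anesthetized with pentobarbital sodium 40 mg/kg ip, trachea cannulated for ventilation. Drugs dissolved in 0.9% saline and injected into a cannulated external jugular vein. Poorly soluble material was given in polyethylene glycol/ethanol/water 20:10:70. n = 3 per determination.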

Experiment [2] relates to Rattus norvegicus. Briefly: Decrease in mean arterial blood pressure in response to intravenous administration at 32 uM/kg of the compound. In kind it is functional, Artery. In short, it runs like this:
as §1

The subject of experiment [3] is Rattus norvegicus. Description: Decrease in mean arterial blood pressure in response to intravenous administration at 64 uM/kg of the compound. The format is functional, Artery. In short, it runs like this: as §1
Experiment [4] has as its system Rattus norvegicus. Description: Decrease in mean arterial blood pressure in response to intravenous administration at 16 uM/kg of the compound. In kind it is functional, Artery. In short, it runs like this: as §1
The subject of experiment [5] is Rattus norvegicus. Briefly: Decrease in mean arterial blood pressure in response to intravenous administration at 8 uM/kg of the compound. In kind it is functional, Artery. In short, it runs like this:
as §1

Experiment [6] concerns Rattus norvegicus. Description: Antagonist effect to pressor response of 0.3 ug/kg of norepinephrine intravenously in rats at the dose 32 uM/kg. In kind it is functional. In short, it runs like this: as §1
In experiment [7] the test system is Rattus norvegicus. Description: Decrease in mean arterial blood pressure in response to intravenous administration at 2 uM/kg of the compound. The format is functional, Artery. In short, it runs like this: as §1
Experiment [8] deals with Rattus norvegicus. Description: Decrease in mean arterial blood pressure in response to intravenous administration at 32 uM/kg of the compound. The format is functional, Artery. In outline: as §1
For experiment [9], the system named is Rattus norvegicus. Briefly: Decrease in mean arterial blood pressure in response to intravenous administration at 64 uM/kg of the compound. The format is functional, Artery. In outline: as §1
For experiment [10], the system named is Rattus norvegicus. Description: decrease in mean arterial blood pressure in response to intravenous administration at 16 uM/kg of the compound. In kind it is functional. In outline:
as §1

The test system of experiment [11] is Rattus norvegicus. Briefly: Antagonist effect to pressor response of 0.3 ug/kg of norepinephrine intravenously in rats at the dose 32 uM/kg. The format is functional. In outline:
as §1

For experiment [12], the system named is Rattus norvegicus. Description: Decrease in mean arterial blood pressure in response to intravenous administration at 16 uM/kg of the compound. In kind it is functional, Artery. In outline:
as §1

In the case of `CNC1=Nc2ccccc2CN1`, the “Decrease in blood pressure” value in the experiment on Rattus norvegicus [1] amounted to 7.7%; with Rattus norvegicus [2] it was 25%; in the experiment with Rattus norvegicus [3] it was 33.3%; in the experiment on Rattus norvegicus [4], 19.7%; in the experiment with Rattus norvegicus [5] it was 12.7%; in the experiment on Rattus norvegicus [7], 4.67%. The same compound returned a Block with Rattus norvegicus [6] of 37.8%.
For the compound `NC1=Nc2ccccc2CN1`, the “Decrease in blood pressure” value in the experiment with Rattus norvegicus [8] is 17.7%; in the experiment with Rattus norvegicus [1], 12%; in the experiment with Rattus norvegicus [9] it was 23.3%; with Rattus norvegicus [10], 15%; in the experiment on Rattus norvegicus [5], 13.3%; in the experiment on Rattus norvegicus [7], 6.76%. The same compound showed a Block with Rattus norvegicus [11] of 49.3%.
Regarding `CN(C)C1=Nc2ccccc2CN1`, the “Decrease in blood pressure” value in the experiment on Rattus norvegicus [8] was 12.3%; with Rattus norvegicus [1], 0%; with Rattus norvegicus [3], 24.7%; in the experiment on Rattus norvegicus [5], 5.67%; with Rattus norvegicus [7], 0%; with Rattus norvegicus [12], 7.3%. This compound also returned a Block in the experiment with Rattus norvegicus [11] of 10%.
Turning to `CCCN(CCC)C1=NCc2ccccc2N1`, the “Decrease in blood pressure” value is given as 7.6% with Rattus norvegicus [1]; 40% in the experiment on Rattus norvegicus [2]; 30.9% with Rattus norvegicus [4]; 11.5% in the experiment on Rattus norvegicus [5]; 3.2% with Rattus norvegicus [7].
`Cc1ccc(N(CC2=NCCN2)c2cccc(O)c2)cc1` [PHENTOLAMINE] displayed a Block in the experiment on Rattus norvegicus [11] of 66.2%.
